Results: ChEMBL document CHEMBL4373697, “Cyclization of RGD Peptides by Suzuki-Miyaura Cross-Coupling” (J Med Chem, 2019)

Key:
[1] = target: Integrin alpha-5/beta-1 (Homo sapiens, UniProt P05556+P08648); test: Inhibition of human fibronectin binding to human integrin alpha5beta1 incubated for 1 hr by ELISA; type: protein-complex assay
[2] = target: T1, Integrin alpha-V/beta-3 (Homo sapiens, UniProt P05106+P06756); test: Inhibition of human vitronectin binding to human integrin alphavbeta3 receptor after 1 hr by ELISA; type: protein-complex assay
[3] = target: Integrin alpha-IIb/beta-3 (Homo sapiens, UniProt P05106+P08514); test: Inhibition of human fibronectin binding to human Integrin alpha2b beta3 receptor incubated for 1 hr by ELISA; type: protein-complex assay
[4] = Half-life in human plasma at 500 uM incubated for 24 hrs and measured up to 24 hrs by LC-MS analysis; type: ADME, cell-free
Procedure, shortened: (§1)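 Compound from DMSO stock (final DMSO ≤1%) in human citrate plasma, pH 7.5, incubated at 37 °C, 400 rpm, for 24 h. Aliquots were taken at 0, 1, 3, 6, 8 and 24 h and quenched with cold acetonitrile containing warfarin (50 µM final) as internal standard, then centrifuged. Supernatant was run by LC-MS; UV peak area was compared with the internal standard.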

[5] = target: T1, Integrin alpha-V/beta-3; test: Binding affinity to integrin alphavbeta3 receptor in human WM115 cells assessed as inhibition of cell adhesion to vitronectin after 0.5 hr by fluorescence assay; type: cell-based
[6] = Half-life in human plasma at 250 uM incubated for 24 hrs and measured up to 24 hrs by LC-MS analysis; type: ADME, cell-free; procedure, shortened: as §1

T1 sequence (P05106 27-788 limits assumed): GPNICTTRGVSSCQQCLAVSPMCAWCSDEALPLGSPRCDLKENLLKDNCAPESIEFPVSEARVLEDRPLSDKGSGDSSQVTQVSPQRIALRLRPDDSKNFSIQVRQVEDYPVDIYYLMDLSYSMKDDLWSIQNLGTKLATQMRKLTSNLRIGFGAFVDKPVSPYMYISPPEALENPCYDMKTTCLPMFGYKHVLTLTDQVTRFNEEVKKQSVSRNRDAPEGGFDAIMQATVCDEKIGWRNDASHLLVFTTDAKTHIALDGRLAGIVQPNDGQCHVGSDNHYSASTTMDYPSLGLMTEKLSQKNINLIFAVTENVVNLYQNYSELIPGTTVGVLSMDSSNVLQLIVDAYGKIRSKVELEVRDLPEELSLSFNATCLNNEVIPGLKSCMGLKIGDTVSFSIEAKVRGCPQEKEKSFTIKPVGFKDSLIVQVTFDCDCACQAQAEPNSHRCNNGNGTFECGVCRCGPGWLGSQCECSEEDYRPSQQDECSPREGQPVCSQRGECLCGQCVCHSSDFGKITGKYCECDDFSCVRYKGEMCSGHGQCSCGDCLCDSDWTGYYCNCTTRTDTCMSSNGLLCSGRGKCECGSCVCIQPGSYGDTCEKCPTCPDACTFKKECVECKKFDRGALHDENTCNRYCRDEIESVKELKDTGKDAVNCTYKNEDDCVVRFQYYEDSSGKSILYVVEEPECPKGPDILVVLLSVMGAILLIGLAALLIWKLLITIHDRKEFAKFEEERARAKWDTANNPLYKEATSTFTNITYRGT
T1 sequence (P06756 31-889 limits assumed): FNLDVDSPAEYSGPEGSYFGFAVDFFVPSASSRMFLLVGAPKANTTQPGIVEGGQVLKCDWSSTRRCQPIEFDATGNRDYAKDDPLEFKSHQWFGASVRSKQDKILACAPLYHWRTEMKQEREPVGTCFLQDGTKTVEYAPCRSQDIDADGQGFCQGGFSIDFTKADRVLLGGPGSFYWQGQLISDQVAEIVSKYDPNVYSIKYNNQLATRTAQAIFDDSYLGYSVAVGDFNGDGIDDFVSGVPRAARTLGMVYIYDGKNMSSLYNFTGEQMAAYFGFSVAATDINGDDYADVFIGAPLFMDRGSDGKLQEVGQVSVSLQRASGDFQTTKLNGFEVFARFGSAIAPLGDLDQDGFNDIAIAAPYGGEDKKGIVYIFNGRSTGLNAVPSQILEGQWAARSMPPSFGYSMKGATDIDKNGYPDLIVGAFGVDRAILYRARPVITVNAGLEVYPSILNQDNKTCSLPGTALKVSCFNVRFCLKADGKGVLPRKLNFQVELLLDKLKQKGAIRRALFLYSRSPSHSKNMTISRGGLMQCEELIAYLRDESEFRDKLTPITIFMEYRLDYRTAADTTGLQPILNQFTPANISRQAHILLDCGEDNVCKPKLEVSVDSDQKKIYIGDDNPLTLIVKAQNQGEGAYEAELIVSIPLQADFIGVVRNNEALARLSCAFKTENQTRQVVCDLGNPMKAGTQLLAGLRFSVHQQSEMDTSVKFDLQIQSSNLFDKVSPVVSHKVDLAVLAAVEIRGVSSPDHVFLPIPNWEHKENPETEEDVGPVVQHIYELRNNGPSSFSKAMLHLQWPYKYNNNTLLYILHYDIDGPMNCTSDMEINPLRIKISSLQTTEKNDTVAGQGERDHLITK
T1 sequence (P06756 891-1048 limits assumed): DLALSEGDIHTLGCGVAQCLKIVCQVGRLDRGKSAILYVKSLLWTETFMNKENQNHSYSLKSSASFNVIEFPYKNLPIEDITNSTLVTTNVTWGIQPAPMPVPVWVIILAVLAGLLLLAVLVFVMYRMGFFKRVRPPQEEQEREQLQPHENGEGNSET
Integrin alpha-IIb/beta-3, sequence (P05106 27-788 limits assumed): as the sequence (P05106 27-788 limits assumed) above
Integrin alpha-IIb/beta-3, sequence (P08514 32-887 limits assumed): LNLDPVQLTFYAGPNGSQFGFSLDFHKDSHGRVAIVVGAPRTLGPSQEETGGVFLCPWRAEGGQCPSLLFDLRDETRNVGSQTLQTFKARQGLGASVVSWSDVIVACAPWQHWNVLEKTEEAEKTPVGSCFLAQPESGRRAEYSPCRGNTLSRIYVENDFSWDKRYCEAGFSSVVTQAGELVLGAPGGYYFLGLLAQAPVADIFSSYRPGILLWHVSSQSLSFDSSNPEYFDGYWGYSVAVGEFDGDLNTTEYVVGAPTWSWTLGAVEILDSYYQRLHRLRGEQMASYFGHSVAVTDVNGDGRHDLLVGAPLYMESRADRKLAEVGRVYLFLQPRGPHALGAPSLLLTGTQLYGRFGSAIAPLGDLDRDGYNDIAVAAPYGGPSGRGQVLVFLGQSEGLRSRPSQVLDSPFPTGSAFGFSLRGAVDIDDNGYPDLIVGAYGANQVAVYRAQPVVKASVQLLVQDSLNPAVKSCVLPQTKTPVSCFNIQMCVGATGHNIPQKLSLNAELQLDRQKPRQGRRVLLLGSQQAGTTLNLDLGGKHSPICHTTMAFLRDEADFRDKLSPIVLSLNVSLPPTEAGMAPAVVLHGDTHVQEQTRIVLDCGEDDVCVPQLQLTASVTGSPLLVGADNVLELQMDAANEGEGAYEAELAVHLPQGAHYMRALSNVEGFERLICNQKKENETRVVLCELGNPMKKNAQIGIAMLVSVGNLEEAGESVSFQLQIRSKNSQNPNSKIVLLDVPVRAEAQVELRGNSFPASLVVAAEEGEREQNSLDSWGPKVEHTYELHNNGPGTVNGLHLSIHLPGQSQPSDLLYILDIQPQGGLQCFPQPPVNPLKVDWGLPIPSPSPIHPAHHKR
Integrin alpha-IIb/beta-3, sequence (P08514 891-1039 limits assumed): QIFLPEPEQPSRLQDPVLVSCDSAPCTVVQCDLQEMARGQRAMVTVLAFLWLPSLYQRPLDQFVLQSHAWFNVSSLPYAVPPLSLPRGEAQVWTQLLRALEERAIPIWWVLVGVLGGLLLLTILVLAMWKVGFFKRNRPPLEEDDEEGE
Integrin alpha-5/beta-1, sequence (P05556 21-798 limits assumed): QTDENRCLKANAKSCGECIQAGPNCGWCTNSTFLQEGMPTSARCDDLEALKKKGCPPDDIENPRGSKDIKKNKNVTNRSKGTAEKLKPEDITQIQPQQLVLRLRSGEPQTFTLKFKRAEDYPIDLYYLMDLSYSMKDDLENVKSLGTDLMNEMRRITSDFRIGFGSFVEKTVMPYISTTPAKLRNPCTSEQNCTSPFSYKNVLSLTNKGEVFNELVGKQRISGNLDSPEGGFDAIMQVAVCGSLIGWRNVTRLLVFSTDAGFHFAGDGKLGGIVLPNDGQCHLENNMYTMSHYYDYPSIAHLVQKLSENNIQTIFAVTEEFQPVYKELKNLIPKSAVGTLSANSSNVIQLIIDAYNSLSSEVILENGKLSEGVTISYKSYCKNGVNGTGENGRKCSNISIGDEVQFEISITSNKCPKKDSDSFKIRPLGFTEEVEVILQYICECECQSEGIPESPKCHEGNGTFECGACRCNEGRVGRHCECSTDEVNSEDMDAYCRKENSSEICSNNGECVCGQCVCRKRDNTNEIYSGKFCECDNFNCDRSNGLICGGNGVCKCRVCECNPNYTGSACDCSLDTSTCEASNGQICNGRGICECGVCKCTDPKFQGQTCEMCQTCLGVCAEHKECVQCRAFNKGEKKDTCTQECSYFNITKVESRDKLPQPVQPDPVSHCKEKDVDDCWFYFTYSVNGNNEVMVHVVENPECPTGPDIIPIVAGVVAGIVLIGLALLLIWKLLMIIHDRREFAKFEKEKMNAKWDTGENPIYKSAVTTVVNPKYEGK
Integrin alpha-5/beta-1, sequence (P08648 42-894 limits assumed): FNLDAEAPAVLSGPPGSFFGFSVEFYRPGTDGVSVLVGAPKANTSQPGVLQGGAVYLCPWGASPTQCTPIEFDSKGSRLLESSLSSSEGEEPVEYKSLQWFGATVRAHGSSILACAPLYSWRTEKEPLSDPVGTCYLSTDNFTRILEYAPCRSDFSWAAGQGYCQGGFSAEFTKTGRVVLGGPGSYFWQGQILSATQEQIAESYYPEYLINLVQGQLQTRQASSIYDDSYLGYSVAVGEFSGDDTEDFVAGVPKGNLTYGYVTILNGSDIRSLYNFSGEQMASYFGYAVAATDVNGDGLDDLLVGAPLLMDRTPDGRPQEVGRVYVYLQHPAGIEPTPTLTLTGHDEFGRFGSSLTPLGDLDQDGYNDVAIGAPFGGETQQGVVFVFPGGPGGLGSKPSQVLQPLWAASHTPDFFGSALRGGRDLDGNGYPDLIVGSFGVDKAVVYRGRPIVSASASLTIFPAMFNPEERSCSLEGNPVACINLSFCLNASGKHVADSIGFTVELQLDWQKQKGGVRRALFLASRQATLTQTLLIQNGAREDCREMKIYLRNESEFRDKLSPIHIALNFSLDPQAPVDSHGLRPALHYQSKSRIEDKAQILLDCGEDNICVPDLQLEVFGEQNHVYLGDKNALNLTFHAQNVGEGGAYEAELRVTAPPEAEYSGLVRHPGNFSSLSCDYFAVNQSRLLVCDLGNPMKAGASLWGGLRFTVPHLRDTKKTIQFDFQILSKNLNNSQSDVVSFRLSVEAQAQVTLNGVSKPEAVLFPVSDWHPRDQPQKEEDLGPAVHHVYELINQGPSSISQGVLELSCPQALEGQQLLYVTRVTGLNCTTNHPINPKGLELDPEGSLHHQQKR
Integrin alpha-5/beta-1, sequence (P08648 895-1049 limits assumed): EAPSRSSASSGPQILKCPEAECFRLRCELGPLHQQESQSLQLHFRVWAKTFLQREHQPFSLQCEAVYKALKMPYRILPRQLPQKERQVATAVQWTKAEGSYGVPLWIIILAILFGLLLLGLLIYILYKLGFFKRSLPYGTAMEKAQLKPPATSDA

Compound | IC50 [1] [nM] | IC50 [2] [nM] | IC50 [3] [nM] | half-life at 500 µM [4] [min] | IC50 [5] [nM] | half-life at 250 µM [6] [min]
CN1C(=O)[C@H](Cc2ccccc2)NC(=O)[C@H](CC(=O)O)NC(=O)CNC(=O)[C@H](CCCNC(=N)N)NC(=O)c2cccc(c2)-c2cccc3c(c[nH]c23)C[C@@H]1C(N)=O | 547 | 5.4 to 13.9 | 5800 | > 1440 | 9400 | 
CN1C(=O)[C@H](CC(=O)O)NC(=O)CNC(=O)[C@H](CCCNC(=N)N)NC(=O)c2ccc(cc2)-c2cccc3c(c[nH]c23)C[C@H]1C(N)=O | > 10000 | 239 |  |  | > 500000 | 
N=C(N)NCCC[C@@H]1NC(=O)c2ccc(cc2)-c2ccc3c(c[nH]c3c2)C[C@H](C(N)=O)NC(=O)[C@H](Cc2ccccc2)NC(=O)[C@H](CC(=O)O)NC(=O)CNC1=O | > 10000 | 59.2 |  |  | 310000 | 
CN1C(=O)[C@H](Cc2ccccc2)NC(=O)[C@H](CC(=O)O)NC(=O)CNC(=O)[C@H](CCCNC(=N)N)NC(=O)CCCCc2cccc3c(c[nH]c23)C[C@@H]1C(N)=O | 563 | 36.2 |  |  | > 500000 | 
CN1C(=O)[C@H](Cc2ccccc2)NC(=O)[C@H](CC(=O)O)NC(=O)CNC(=O)[C@H](CCCNC(=N)N)NC(=O)CCc2cccc3c(c[nH]c23)C[C@@H]1C(N)=O | 325 | 12.8 | 5030 |  | 250000 | 
N=C(N)NCCC[C@@H]1NC(=O)c2ccc(cc2)-c2cccc3c(c[nH]c23)C[C@@H](C(N)=O)NC(=O)[C@@H](Cc2ccccc2)NC(=O)[C@H](CC(=O)O)NC(=O)CNC1=O | 5670 | 579 |  |  | > 500000 | 
CN1C(=O)[C@H](Cc2ccccc2)NC(=O)[C@H](CC(=O)O)NC(=O)CNC(=O)[C@H](CCCNC(=N)N)NC(=O)c2ccc(cc2)-c2cccc3c(c[nH]c23)C[C@@H]1C(N)=O | 835 | 23 | > 10000 |  | 11100 | 
CN1C(=O)[C@H](Cc2ccccc2)NC(=O)[C@H](CC(=O)O)NC(=O)CNC(=O)[C@H](CCCNC(=N)N)NC(=O)CCCCCc2cccc3c(c[nH]c23)C[C@@H]1C(N)=O | 419 | 38.9 |  |  | > 500000 | 
N=C(N)NCCC[C@@H]1NC(=O)c2ccc(cc2)-c2cccc3c(c[nH]c23)C[C@@H](C(N)=O)NC(=O)[C@H](CC(=O)O)NC(=O)CNC1=O | 3660 | 491 |  |  | > 500000 | 
CN1C(=O)[C@H](Cc2ccccc2)NC(=O)[C@H](CC(=O)O)NC(=O)CNC(=O)[C@H](CCCNC(=N)N)NC(=O)c2ccc(cc2)-c2ccc3c(c[nH]c3c2)C[C@@H]1C(N)=O | 2720 | 14.9 | > 10000 |  | 244000 | 
CN1C(=O)[C@H](Cc2ccccc2)NC(=O)[C@H](CC(=O)O)NC(=O)CNC(=O)[C@H](CCCNC(=N)N)NC(=O)c2ccccc2-c2cccc3c(c[nH]c23)C[C@@H]1C(N)=O | 1.92 | 64.6 |  |  | 158000 | 
N=C(N)NCCC[C@@H]1NC(=O)c2ccc(cc2)-c2cccc3c(c[nH]c23)C[C@H](C(N)=O)NC(=O)[C@H](Cc2ccccc2)NC(=O)[C@H](CC(=O)O)NC(=O)CNC1=O | 9290 | 17.7 | > 10000 |  | 51000 | 
N=C(N)NCCC[C@@H]1NC(=O)c2cccc(c2)-c2cccc3c(c[nH]c23)C[C@@H](C(N)=O)NC(=O)[C@@H](Cc2ccccc2)NC(=O)[C@H](CC(=O)O)NC(=O)CNC1=O | 983 | 65 |  |  | > 500000 | 
N=C(N)NCCC[C@@H]1NC(=O)c2cccc(c2)-c2cccc3c(c[nH]c23)C[C@@H](C(N)=O)NC(=O)[C@H](CC(=O)O)NC(=O)CNC1=O | 8030 | 19 |  |  | > 500000 | 
CN1C(=O)[C@H](CC(=O)O)NC(=O)CNC(=O)[C@H](CCCNC(=N)N)NC(=O)c2ccc(cc2)-c2cccc3c(c[nH]c23)C[C@@H]1C(N)=O | > 10000 | 537 |  |  | > 500000 | 
N=C(N)NCCC[C@@H]1NC(=O)c2ccc(cc2)-c2cccc3c(c[nH]c23)C[C@H](C(N)=O)NC(=O)[C@H](CC(=O)O)NC(=O)CNC1=O | 5940 | 41.3 | > 10000 |  | > 500000 | 
CN1C(=O)[C@@H](Cc2ccccc2)NC(=O)[C@H](CC(=O)O)NC(=O)CNC(=O)[C@H](CCCNC(=N)N)NC(=O)c2ccc(cc2)-c2cccc3c(c[nH]c23)C[C@H]1C(N)=O | 2160 | 95.2 |  |  | > 500000 | 
CN1C(=O)[C@H](Cc2ccccc2)NC(=O)[C@H](CC(=O)O)NC(=O)CNC(=O)[C@H](CCCNC(=N)N)NC(=O)CCCc2cccc3c(c[nH]c23)C[C@@H]1C(N)=O | 154 | 34 |  |  | > 500000 | 
CCN(CC)CCOC(=O)c1ccc(N)cc1 [PROCAINE] |  |  |  |  |  | 30
